# ABCB1 inh: human ABCB1 inhibition, ABCG2 as counter-screen; P08183; CCRF-Adr cells, JC-1 efflux, flow cytometry; inhibition, % at 6.6 µM; hit rate 0.067% among 190,000; in the data active = inhibition above about 40%;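 also: 0% = vehicle and 100% = reference inhibitor; higher value means more JC-1 retained so stronger ABCB1 efflux block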
# MT stabilizer: stabilizes microtubules in HeLa cells; HeLa tubulin immunostaining HCS, 24 h; share of cells brighter than vehicle mean+2SD; % tubulin-high responders, % at 10 µM; hit rate 0.83% among 200,000;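 active = plate Z-score above 3 for both tubulin-high and condensed-nucleus cell shares, with cell loss under 80%, at 10 µM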;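 also: anti alpha tubulin signal scored within the nucleus-defined area of each cell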
# b-catenin transl: modulators of beta-catenin nuclear translocation | HeLa beta-catenin nuclear translocation, immunofluorescence imaging | nuclear translocation activity, % at 5 µM | hit rate 0.3% among 190,000;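 active = nuclear translocation activity above 50% at 5 µM, with a well cell count of 50 or more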;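 also: per-cell ratio of nuclear to cytoplasmic median beta-catenin stain intensity; plate controls were DMSO negative control for no effect and GSK-3 inhibitor IX positive control for full effect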
#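 Assay system: human HeLa cells, native beta-catenin; doses: 5 µM primary, 0.02–20 µM confirmation; incubation: compound treatment 24 h, 37°C, 5% CO2; technique: fluorescence imaging of beta-catenin antibody stain plus DAPI; measure: % activation, nuclear-to-cytoplasmic median beta-catenin signal ratio per cell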
# ABCG2 inh: inhibitors of human ABCG2 transporter, ABCB1 counter-screen; IgMXP3 cells, JC-1 efflux, flow cytometry; inhibition, % at 6.6 µM; hit rate 0.1% among 190,000;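 active = inhibition above 80%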;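 also: 0% = DMSO and 100% = nicardipine control wells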
# Target sequence (Q9UNQ0 whole entry, looked up): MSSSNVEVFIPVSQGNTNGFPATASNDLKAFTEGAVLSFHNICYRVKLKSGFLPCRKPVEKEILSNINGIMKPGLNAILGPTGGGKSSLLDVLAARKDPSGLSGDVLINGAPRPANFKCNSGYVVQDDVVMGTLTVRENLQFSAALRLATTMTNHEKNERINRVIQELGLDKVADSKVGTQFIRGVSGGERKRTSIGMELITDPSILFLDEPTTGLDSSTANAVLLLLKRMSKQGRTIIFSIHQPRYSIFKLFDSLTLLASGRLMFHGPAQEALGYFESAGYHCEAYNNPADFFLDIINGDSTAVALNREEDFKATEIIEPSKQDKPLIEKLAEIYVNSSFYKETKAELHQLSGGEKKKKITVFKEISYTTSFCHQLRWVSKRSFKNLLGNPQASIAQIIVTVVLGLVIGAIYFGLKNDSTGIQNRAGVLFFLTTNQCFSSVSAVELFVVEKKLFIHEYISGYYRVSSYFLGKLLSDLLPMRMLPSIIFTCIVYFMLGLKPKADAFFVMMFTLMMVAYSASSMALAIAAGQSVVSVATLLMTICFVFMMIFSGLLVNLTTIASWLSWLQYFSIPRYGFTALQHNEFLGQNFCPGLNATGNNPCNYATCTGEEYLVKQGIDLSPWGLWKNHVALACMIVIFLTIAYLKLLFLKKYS
#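 test system = two drug-resistant human cell lines, ABCG2 and ABCB1 | amount = 3 million cells/mL final, two lines in 1:1 ratio | reagent = JC-1 transporter substrate | doses = one concentration, 6.6 µM final | incubation = 10 min at 25 °C | signal = flow cytometric JC-1 green MFI at 530 nm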
# PKD1 inh: inhibitors of human PKD1 kinase. Q15139. PKD1 kinase fluorescence polarization assay. inhibition, % (test concentration not listed). hit rate 0.056% among 200,000; in the data active = inhibition above about 50%
# Numbers without * were called inactive; . = no result given. Rows were chosen to be rich in hits. Some 1% of all compounds tested hit in one or more screens of this group.
SMILES,ABCB1 inh,MT stabilizer,b-catenin transl,ABCG2 inh,PKD1 inh
Cc1cccc(N2CCN(C(=O)c3cn(C)c(=O)c4c3c3ccccc3n4C)CC2)c1C,1,34,-2,3,0
CCOc1cc(CNc2ccc3c(c2)OCCO3)cc(Br)c1OC,0,14,143*,2,5
COC(=O)C1=C(C)NC2=C(C(=O)CC(c3cccs3)C2)C1c1ccsc1 (configuration not stated),1,26*,-3,4,-6
CNC(=S)N1CCc2cc(OC)c(OC)cc2C1,.,.,1,.,.
O=[N+]([O-])c1ccc(C2=NN(c3ccccc3)C(c3ccco3)C2)cc1 (configuration not stated),.,.,0,.,.
COC(=O)COc1cccc2c(=O)n(CC(=O)NCc3ccc(F)cc3)ccc12,0,20*,-2,2,-6
Cc1cc(NC(=O)CSc2nc(C3CC3)nc3sc(C)c(C)c23)no1,1,34*,267*,3,1
CCOC(=O)C(C)Oc1cccc2c(=O)n(CC(=O)NCc3ccccc3)ccc12 (configuration not stated),.,.,51*,.,.
FC(F)(F)c1nnc2sc(-c3ccccn3)nn12,-2,3,0,1,-15
CC(C)c1ccc(NC(=O)COc2ccc(F)cc2C(=O)c2cnn(-c3ccccc3)c2)cc1,9,20*,.,12,-12
COc1cc(C2=NOC(C(=O)NCc3cccs3)C2)cc(OC)c1OC (configuration not stated),1,27,.,20,0
CNC(=S)Nc1ccc(N2CCN(c3ccc(C(F)(F)F)cn3)CC2)nc1,.,.,-1,.,.
COc1cc(C)c(C(C)C)cc1S(=O)(=O)n1cnc(C)c1,0,14*,93*,-1,-4
CC1=CC(C)(C)N(S(=O)(=O)c2ccc(C)cc2)c2ccccc21,0,12,.,9,-14
Cc1cc(C)cc(N=Cc2[nH]c3ccc(Br)c(Cl)c3c2O)c1,0,31*,-1,-4,-7
O=C(O)c1cc([N+](=O)[O-])ccc1N1CCCCC1,0,2,2,1,-7
C=CCn1c(SCc2c(C)noc2C)nc2cc(C(=O)O)ccc2c1=O,0,35*,.,0,1
CCOC(=O)c1oc2ccc(S(=O)(=O)n3nc(-c4ccc(Cl)cc4)cc3N)cc2c1C,-3,17*,-2,-5,-2
Cc1cc(C)c(S(=O)(=O)Nc2ccc3c(c2)CCC3)c(C)c1,1,14*,16,37,-13
CCOC(=O)C1=C(C)NC2=C(C(=O)CC(c3cccs3)C2)C1c1cccs1 (configuration not stated),1,18*,-3,3,-4
COC(=O)c1cc(Cl)c(NC(=O)/C=C/c2ccc(OC)cc2)cc1OC,-3,26*,8,-2,1
CCOc1nc(NCCN2CCOCC2)nc(Nc2ccc([N+](=O)[O-])cc2)n1,0,3,0,8,-6
CCOC(=O)COc1cccc2c(=O)n(CC(=O)NCCc3ccccc3)ccc12,2,3,0,12,-9
COc1ccc(CC(=O)Nc2cccc(/C(C)=N/NC(=O)c3cccc([N+](=O)[O-])c3)c2)cc1,1,3,0,5,-4
O=C(COc1cccc2ccccc12)N/N=C/c1ccccc1OCc1ccc(C(=O)O)cc1,-1,2,4,-9,0
SMILES,ABCB1 inh,MT stabilizer,b-catenin transl,ABCG2 inh,PKD1 inh
COc1ccc(CCNc2c(C)c(C)nc3ncnn23)cc1,0,30*,15,4,-10
COc1ccc(/C=N/NC(=O)c2[nH]c3ccc(Br)cc3c2-c2ccccc2)cc1,0,14*,42,11,-2
CC1=N/C(=C/c2cccnc2)C(=O)O1,0,2,-2,2,0
O=C1N/C(=N\N=C\c2cccs2)SC1Cc1cccc(Cl)c1 (configuration not stated),-2,22*,25,-1,-1
O=C(c1ccc2c(=O)n(C3CCCC3)c(=S)[nH]c2c1)N1CCc2ccccc21,0,3,-2,2,-3
Cc1ccc(NC(=O)c2cc(N3CCOCC3)nc3ccccc23)cc1,2,24*,-5,21,-14
CNc1c([N+](=O)[O-])cnn1-c1ccc(F)cc1,1,2,1,0,7
CCc1ccc(OCc2nnc(SCC(=O)Nc3cccc(C(=O)N4CCOCC4)c3)o2)cc1,1,3,.,4,-7
